Data: paper PMC8159881 (ACS nano, 2021)

Legend:
INS-1E cells = assay: Glucose-stimulated insulin secretion assay; format: cell-based
Method in brief: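 Lentivirally transduced proinsulin-NanoLuc INS-1E cells were plated overnight (37 °C, 5% CO₂), washed, and held 1 h in KRB (HEPES, BSA) with 2.8 mM glucose. They got peptide for 5 min (2 μM; 5 or 10 μM in one set; DMSO mock), then 20 min in KRB with 20 mM glucose, or 2.8 mM as control. Supernatant luciferase read with coelenterazine.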

[1] = Partitioning and budding in phase-separated GUVs; details: for inward budding from the Ld phase of phase-separated GUVs: 10 μM Cy-5-labeled peptide, 30 min
Method in brief: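 Peptide was applied to the GUVs for 30 min before imaging. Fluorescein at 0.3 μM was added to the external buffer to mark true inward budding, seen as fluorescein-containing intraluminal vesicles.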

Cy5-CVWSLFNTLFM [AH(59-68)]
binding to the plasma membrane of INS-1E cells (INS-1E cells; cells pretreated with peptide): effectively bound to the plasma membrane

Cy5-DHVVWSLFNTLFMNPC [AH(56-71)]
inward budding from the Ld phase of phase-separated GUVs [1]: caused inward budding from this domain
binding of peptide to GUVs in the absence of cholesterol (Inward budding; GUVs without cholesterol): not affected
inward budding of GUVs without cholesterol containing DOPE (Inward budding; GUVs without cholesterol, DOPE 20 mol%): could be rescued
inward budding of GUVs without cholesterol (Inward budding; peptide added to GUVs without cholesterol): failed to induce efficient inward budding

Cy5-LVWHMFLSDNFTNPV [Scrambled AH(56-71)]
inward budding from the Ld phase of phase-separated GUVs [1]: failed to cause inward budding from this phase

FITC-Ahx-DHVVWSLFNTLFMNPC(PAL)CLGF [AH(56-75)]
phase partitioning in phase-separated GUVs ([1]; fluorescently-tagged peptide palmitoylated at Cys71): clearly partitioned to the Ld phase and appeared to concentrate at the phase boundary

lyso-PC [LPC, reference compound]
glucose-stimulated insulin secretion (INS-1E cells; cells pretreated with 20 μM LPC): promoted insulin secretion
budding of GUV membrane on addition of lipid (Inward budding; LPC titrated on preformed GUVs containing POPC and cholesterol): outward budding of the GUV membrane in an LPC dose-dependent manner
